Assay results taken from ChEMBL document CHEMBL1128234, “Isothiocyanate-substituted benzyl ether opioid receptor ligands derived from 6 beta-naltrexol” (J Med Chem, 1995).

Columns and labels:
[1] = molecular target: Mu-type opioid receptor (Cavia porcellus, UniProt P97266); assay: Inhibitory concentration was determined against Opioid receptor mu 1 using [3H]- DAMGO radioligand
Outline: (§1)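 Guinea pig brain (minus cerebellum) homogenate in 0.05 M Tris pH 7.4, diluted 1:60 (0.8-1.5 mg protein/ml). Ligand tested in duplicate at nine concentrations; 60 min at 25 °C. Nonspecific binding defined with naloxone. Filtration, ice-cold buffer rinse, scintillation counting.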

[2] = molecular target: Opioid receptors; mu/kappa/delta; assay: Inhibitory concentration was determined against Opioid receptors using [3H]- bremazocine radioligand; assay type: protein assay, Cavia porcellus; outline: as §1
[3] = molecular target: Kappa-type opioid receptor (Cavia porcellus) (UniProt P41144); assay: Irreversible binding affinity at Opioid receptor kappa 1 was evaluated as % of control specific binding remaining protected at concentration of 50 (nM) using [3H]U-69593 radioligand
Outline: (§2)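 Diluted guinea pig brain homogenate is exposed to ligand for 60 min at 25 °C; protected samples are first preincubated 15 min at 37 °C with 1 naloxone. Washed samples are diluted in ice-cold Tris pH 7.4, spun at 10000g for 15 min at 4 °C, then resuspended and incubated 15 min at 37 °C, twice. Read-out is standard radioligand binding, expressed as % of recovery-sample specific binding. Test ligands run in triplicate; reference averaged over three assays.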

[4] = molecular target: Kappa-type opioid receptor (Cavia porcellus) (UniProt P41144); assay: Irreversible binding affinity at Opioid receptor kappa 1 was evaluated as % of control specific binding remaining washed at concentration of 50 (nM) using [3H]U-69593 radioligand; outline: as §2
[5] = molecular target: Mu-type opioid receptor (Cavia porcellus) (UniProt P97266); assay: Irreversible binding affinity at mu-receptor was evaluated as % of control specific binding remaining unwashed at concentration of 80 (nM) using [3H]DAMGO radioligand
Outline: (§3)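 Guinea pig brain homogenate (less cerebellum) in 0.05 M Trizma pH 7.4, diluted 1:60. It was incubated with ligand 60 min at 25 °C, then diluted in ice-cold buffer and centrifuged 10000g. Washed samples were resuspended in buffer, incubated 15 min at 37 °C and recentrifuged. Binding used 1.0 nM [3H]DAMGO for 60 min at 25 °C, with filtration and counting. Nonspecific binding was set with 10 µM naloxone. Triplicates; % specific binding was taken relative to recovery controls.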

[6] = molecular target: Kappa-type opioid receptor (Cavia porcellus, UniProt P41144); assay: Inhibitory concentration against Opioid receptor kappa 1 using [3H]- U-69,593 radioligand; outline: as §1
[7] = molecular target: Mu-type opioid receptor (Cavia porcellus) (UniProt P97266); assay: Irreversible binding affinity at mu-receptor was evaluated as % of control specific binding remaining washed at concentration of 80 (nM) using [3H]DAMGO radioligand; outline: as §3
[8] = molecular target: Kappa-type opioid receptor (Cavia porcellus) (UniProt P41144); assay: Irreversible binding affinity at Opioid receptor kappa 1 was evaluated as % of control specific binding remaining unwashed at concentration of 50 (nM) using [3H]U-69593 radioligand; outline: as §2
[9] = molecular target: Kappa-type opioid receptor (Cavia porcellus) (UniProt P41144); assay: Irreversible binding affinity at Opioid receptor kappa 1 was evaluated as % of control specific binding remaining washed at concentration of 150 (nM) using [3H]U-69593 radioligand; outline: as §2
[10] = molecular target: Kappa-type opioid receptor (Cavia porcellus) (UniProt P41144); assay: Irreversible binding affinity at Opioid receptor kappa 1 was evaluated as % of control specific binding remaining protected at concentration of 150 (nM) using [3H]U-69593 radioligand; outline: as §2
[11] = molecular target: Mu-type opioid receptor (Cavia porcellus) (UniProt P97266); assay: Irreversible binding affinity at mu-receptor was evaluated as % of control specific binding remaining protected at concentration of 30 (nM) using [3H]DAMGO radioligand; outline: as §2
[12] = molecular target: Mu-type opioid receptor (Cavia porcellus) (UniProt P97266); assay: Irreversible binding affinity at mu-receptor was evaluated as % of control specific binding remaining washed at concentration of 30 (nM) using [3H]DAMGO radioligand; outline: as §3
[13] = molecular target: Mu-type opioid receptor (Cavia porcellus) (UniProt P97266); assay: Irreversible binding affinity at mu-receptor was evaluated as % of control specific binding remaining unwashed at concentration of 30 (nM) using [3H]DAMGO radioligand; outline: as §3
[14] = molecular target: Kappa-type opioid receptor (Cavia porcellus) (UniProt P41144); assay: Irreversible binding affinity at Opioid receptor kappa 1 was evaluated as % of control specific binding remaining protected at concentration of 20 (nM) using [3H]U-69593 radioligand; outline: as §2
[15] = molecular target: Kappa-type opioid receptor (Cavia porcellus) (UniProt P41144); assay: Irreversible binding affinity at Opioid receptor kappa 1 was evaluated as % of control specific binding remaining protected at concentration of 40 (nM) using [3H]U-69593 radioligand; outline: as §2
[16] = molecular target: Kappa-type opioid receptor (Cavia porcellus) (UniProt P41144); assay: Irreversible binding affinity at Opioid receptor kappa 1 was evaluated as % of control specific binding remaining unwashed at concentration of 20 (nM) using [3H]U-69593 radioligand; outline: as §2
[17] = molecular target: Kappa-type opioid receptor (Cavia porcellus) (UniProt P41144); assay: Irreversible binding affinity at Opioid receptor kappa 1 was evaluated as % of control specific binding remaining unwashed at concentration of 40 (nM) using [3H]U-69593 radioligand; outline: as §2
[18] = molecular target: Mu-type opioid receptor (Cavia porcellus) (UniProt P97266); assay: Irreversible binding affinity at mu-receptor was evaluated as % of control specific binding remaining protected at concentration of 50 (nM) using [3H]DAMGO radioligand; outline: as §2
[19] = molecular target: Mu-type opioid receptor (Cavia porcellus) (UniProt P97266); assay: Irreversible binding affinity at mu-receptor was evaluated as % of control specific binding remaining washed at concentration of 50 (nM) using [3H]DAMGO radioligand; outline: as §3
[20] = molecular target: Kappa-type opioid receptor (Cavia porcellus) (UniProt P41144); assay: Irreversible binding affinity at Opioid receptor kappa 1 was evaluated as % of control specific binding remaining washed at concentration of 40 (nM) using [3H]U-69593 radioligand; outline: as §2
[21] = molecular target: Kappa-type opioid receptor (Cavia porcellus) (UniProt P41144); assay: Irreversible binding affinity at Opioid receptor kappa 1 was evaluated as % of control specific binding remaining washed at concentration of 20 (nM) using [3H]U-69593 radioligand; outline: as §2
[22] = molecular target: Mu-type opioid receptor (Cavia porcellus) (UniProt P97266); assay: Irreversible binding affinity at mu-receptor was evaluated as % of control specific binding remaining unwashed at concentration of 50 (nM) using [3H]DAMGO radioligand; outline: as §3
[23] = molecular target: Mu-type opioid receptor (Cavia porcellus) (UniProt P97266); assay: Irreversible binding affinity at mu-receptor was evaluated as % of control specific binding remaining unwashed at concentration of 35 (nM) using [3H]DAMGO radioligand; outline: as §3
[24] = molecular target: Mu-type opioid receptor (Cavia porcellus) (UniProt P97266); assay: Irreversible binding affinity at mu-receptor was evaluated as % of control specific binding remaining protected at concentration of 35 (nM) using [3H]DAMGO radioligand; outline: as §2
[25] = molecular target: Kappa-type opioid receptor (Cavia porcellus) (UniProt P41144); assay: Irreversible binding affinity at Opioid receptor kappa 1 was evaluated as % of control specific binding remaining protected at concentration of 90 (nM) using [3H]U-69593 radioligand; outline: as §2
[26] = molecular target: Kappa-type opioid receptor (Cavia porcellus) (UniProt P41144); assay: Irreversible binding affinity at Opioid receptor kappa 1 was evaluated as % of control specific binding remaining unwashed at concentration of 90 (nM) using [3H]U-69593 radioligand; outline: as §2
[27] = molecular target: Mu-type opioid receptor (Cavia porcellus) (UniProt P97266); assay: Irreversible binding affinity at mu-receptor was evaluated as % of control specific binding remaining washed at concentration of 35 (nM) using [3H]-DAMGO radioligand; outline: as §3
[28] = molecular target: Kappa-type opioid receptor (Cavia porcellus) (UniProt P41144); assay: Irreversible binding affinity at Opioid receptor kappa 1 was evaluated as % of control specific binding remaining washed at concentration of 90 (nM) using [3H]-U-69,593 radioligand; outline: as §2

Kappa-type opioid receptor, sequence (P41144 whole entry): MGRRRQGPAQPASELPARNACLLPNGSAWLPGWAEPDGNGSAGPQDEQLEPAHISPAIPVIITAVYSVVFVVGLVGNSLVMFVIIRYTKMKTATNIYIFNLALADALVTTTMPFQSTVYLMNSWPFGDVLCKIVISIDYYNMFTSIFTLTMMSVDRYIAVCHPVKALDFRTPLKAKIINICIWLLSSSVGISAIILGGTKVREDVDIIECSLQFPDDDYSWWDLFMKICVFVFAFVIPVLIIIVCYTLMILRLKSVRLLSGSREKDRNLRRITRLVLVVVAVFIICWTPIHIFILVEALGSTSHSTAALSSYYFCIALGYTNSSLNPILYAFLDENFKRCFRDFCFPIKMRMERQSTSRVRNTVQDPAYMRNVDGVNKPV
Kappa-type opioid receptor (Cavia porcellus), sequence (P41144 whole entry): as above
Mu-type opioid receptor (Cavia porcellus), sequence (P97266 whole entry): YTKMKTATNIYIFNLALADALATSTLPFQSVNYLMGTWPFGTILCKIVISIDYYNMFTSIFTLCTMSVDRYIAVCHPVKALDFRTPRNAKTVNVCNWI
Mu-type opioid receptor, sequence (P97266 whole entry): as above

Oc1ccc2c3c1O[C@H]1[C@H](OCc4cccc(N=C=S)c4)CC[C@@]4(O)C(C2)N(CC2CC2)CCC314 (some centres not stated)
IC50 [1]: 27 nM | IC50 [2]: 27 nM | Control [3]: 25% | Control [4]: 25% | Control [5]: 4% | IC50 [6]: 17 nM | Control [7]: 14% | Control [8]: 12%

Oc1ccc2c3c1O[C@H]1[C@H](OCc4ccccc4CN=C=S)CC[C@@]4(O)C(C2)N(CC2CC2)CCC314 (some centres not stated)
IC50 [1]: 20 nM | IC50 [2]: 69 nM | Control [9]: 35% | IC50 [6]: 43 nM | Control [10]: 45%

Oc1ccc2c3c1O[C@H]1[C@H](OCc4ccc(CN=C=S)cc4)CC[C@@]4(O)C(C2)N(CC2CC2)CCC314 (some centres not stated)
Control [11]: 67% | Control [12]: 56% | Control [13]: 59% | IC50 [1]: 11 nM | IC50 [2]: 21 nM | Control [14]: 95% | Control [15]: 64% | Control [16]: 61% | Control [17]: 32% | IC50 [6]: 7.4 nM | Control [18]: 60% | Control [19]: 58% | Control [20]: 58% | Control [21]: 68% | Control [22]: 22%

Oc1ccc2c3c1O[C@H]1[C@H](OCc4ccc(N=C=S)cc4)CC[C@@]4(O)C(C2)N(CC2CC2)CCC314 (some centres not stated)
Control [23]: 14% | Control [24]: 48% | Control [25]: 27% | IC50 [1]: 9.6 nM | IC50 [2]: 22 nM | Control [26]: 14% | IC50 [6]: 21 nM | Control [27]: 46% | Control [28]: 28%
